Most compounds without a hit are left out; they make up all but 4% or so of the library.
Granule exo inh: blocks lytic granule exocytosis. hit rate 0.66% among 360,000. inhibition, % at 10 µM. TALL-104 LAMP-1 surface exposure, flow cytometry; cells stimulated with thapsigargin and PMA;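 active means inhibition above about 55%, limit read from the data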
Mdm2 MdmX PPI: inhibitors of human Mdm2/MdmX interaction | SaOS-2 split-luciferase Mdm2/MdmX complementation, luminescence | hit rate 3% among 330,000 | inhibition, % at 8 µM | O15151+Q00987 | AID 485346;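 active means inhibition of at least 50% at 8 µM in the primary screen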
ABHD5-PLIN5 inh: blocks binding of human ABHD5 to perilipin-5 | Q00G26+Q8WTS1 | hit rate 0.78% among 360,000 | inhibition, % at 4 µM | Split G. princeps luciferase complementation, luminescence, 4 h;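 active means inhibition above the mean inhibition across every tested compound plus 3 SD, cut at about 22% in these data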
UPR CHOP act: activators of apoptotic arm of unfolded protein response (CHOP). activation, % at 10 µM. hit rate 0.34% among 330,000. CHO-CHOP luciferase reporter, UPR activation, luminescence; percent of tunicamycin response over DMSO baseline. AID 449763;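 active means at 10 µM dose, activation of 40% or more, normalized to positive control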
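Assay system: CHO-CHOP cells, stable luciferase reporter of PERK-eIF2a-CHOP signalling / Buffer or medium: F12 plus 10% serum / Compound dosing: one dose, 10 µM in 0.5% DMSO / Times: 6 h compound treatment, 37 °C / Technique: luciferase luminescence / Read-out: % reporter activation, DMSO baseline versus tunicamycin full activation / Benchmarks: tunicamycin and DMSO controls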
UPR XBP1 act: adaptive UPR (XBP1) activation; CHO-XBP1 luciferase reporter, IRE1-XBP1 UPR activation, luminescence; percent of tunicamycin response, DMSO as zero; activation, % at 20 µM; hit rate 0.33% among 330,000; AID 463104;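 active means versus positive control, 20 µM dose yields 30% or more activation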
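assay system = CHO-XBP1 luciferase reporter cells | amount = 1000 cells/well | buffer or medium = F12 plus 10% FBS | compound dosing = single point, 20 µM final compound, 1% DMSO | incubation = 16-18 h cell attachment at 37 °C, then 6 h compound exposure | detection = Steady-Glo luminescence read | controls = tunicamycin 10 µg/mL and vehicle-only wells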
Mdm2-MdmX conf: confirmation of human Mdm2/MdmX interaction inhibitors | shares compounds with Mdm2 MdmX PPI | AID 489028 | inhibition, % at 8 µM | hit rate 55% among 10,000 | Mdm2-MdmX binding, luminescent assay; in the data active means inhibition above about 40%
Full FLuc ctr: inhibits full-length luciferase, flagging false Mdm2/MdmX hits. shares compounds with Mdm2 MdmX PPI. SaOS-2 full-length luciferase counterscreen, luminescence. inhibition, % at 8 µM. hit rate 77% among 6,200;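 active means mean inhibition at 8 µM reaching about 37%, which flags the compound as non-specific, limit read from the data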;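 further: p53-null SaOS-2 cells with luciferase driven by a doxycycline-inducible promoter; compound on cells about two nights before reading with doxycycline added after day one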
Hits are given with their value; . = inactive; / = no result given; + = active, no number.

SMILES	Granule exo inh	Mdm2 MdmX PPI	ABHD5-PLIN5 inh	UPR CHOP act	UPR XBP1 act	Mdm2-MdmX conf	Full FLuc ctr
COc1ccccc1/C=N/NC(=O)c1ccc(C)nc1	.	.	.	.	.	/	/
Cc1cnc(N)nc1-c1ccccc1	.	/	.	/	/	/	/
CCOc1ccc(S(=O)(=O)Nc2nc3ccccc3nc2-n2ccc(=NC(=O)c3cccs3)cc2)cc1	.	.	.	.	.	/	/
Cc1ccc(S(=O)(=O)Nc2cccc(C(=O)N3CCOCC3)c2)cc1	.	.	.	.	.	/	/
COC(=O)C1=C(C)N(Cc2ccccc2)C(=NCCc2c[nH]c3ccccc23)N[C@H]1c1cccc(F)c1	.	98.4	.	.	.	50.6	55.6
CC1CCc2nc(NC(=O)C3COc4ccccc4O3)sc2C1 (stereo not given)	.	52	.	.	.	77	+
CCCn1c(NC(=S)Nc2ccccc2)nc2ccccc21	.	52.2	.	.	.	.	/
CC(NC(=O)/C(C#N)=C1\N=C(NC(=O)c2ccco2)c2ccccc21)c1ccccc1 (stereo not given)	.	66.8	.	.	.	.	/
C=CCn1c(=O)c2ccccc2n2c(Sc3nnnn3-c3ccccc3)nnc12	.	53	.	.	.	.	/
COC(=O)c1ccc(NC(=O)Nc2ccc([N+](=O)[O-])cc2)cc1	.	59	.	.	.	43	85
Cn1c(=O)c(NCCc2ccccc2)c2c3c(cccc31)C(=O)c1ccccc1-2	.	.	.	.	.	/	/
N#Cc1c(NC2CCCCC2)nc(-c2ccco2)c2c1CCCC2	.	.	.	.	.	/	/
O=C(Nc1ccccc1)c1nc[nH]c1C(=O)NCCCNC(=O)c1[nH]cnc1C(=O)Nc1ccccc1	.	.	.	.	.	/	/
Cc1ccc(OCCNC(=O)c2cccc(S(=O)(=O)NCc3ccccc3)c2)cc1	.	59.9	.	.	.	76.8	53.7
CC(C)CN(Cc1cc(=O)oc2cc(-c3ccccc3)c(O)cc12)CC(C)C	.	80	.	.	.	.	/
CC(C)CN1C(=O)C(=Nc2cccnc2)c2ccccc21	.	.	.	.	.	/	/
CSc1c(CC(=O)Nc2ccccc2C(F)(F)F)n(Cc2ccccc2)c2ccccc12	.	74	.	.	.	.	107
CCNc1nc(NC(C)C)nc(Oc2ccc(OCCOc3ccc(C)cc3)nn2)n1	.	51.9	.	.	.	.	/
Cc1ccc(-n2c(C)c([N+](=O)[O-])c3ccc(O)c(CN(C)C)c32)cc1	.	85.1	.	.	.	80.0	54.3
Cc1ccc(/C=C2\SC(=S)N(CCCC(=O)Nc3ccc(O)cc3)C2=O)cc1	.	93	.	.	.	89	47
O=c1c(-c2ccccc2)n[nH]c2ccccc12	.	.	.	.	.	/	/
Cc1ccc(CS(=O)(=O)c2ccccc2-c2nnc(-c3ccc(Cl)cc3)o2)cc1	.	55	.	.	.	.	/
CCSc1nnc(NC(=O)NC(CC)(C(F)(F)F)C(F)(F)F)s1	.	90.0	.	.	.	.	64.1
O=C(COc1ccc2ccccc2c1)Nc1cccc2c1C(=O)NC2=O	/	.	/	.	.	/	/
CC(C)Cc1nc2oc3c(NCC(C)O)ncnc3c2c2c1CCCC2 (stereo not given)	.	.	.	.	.	/	/
Cc1nn(-c2ccccc2)c2nc(N)c(C#N)c(-c3ccc(O)c(O)c3)c12	.	55	.	.	.	.	/
C=CCn1c(O)c(N=NC(=S)Nc2ccccc2F)c2ccccc21	.	76	.	.	.	57	50
Cc1ccc(S(=O)(=O)CC(=O)N(CCCN2CCOCC2)c2nc3c(F)cccc3s2)cc1	.	.	.	.	.	/	/
CCn1c(=O)c(C(=O)NCCCO)c(O)c2ccccc21	.	79	.	.	.	41	58
CC1CCCCN1S(=O)(=O)c1ccc(S(=O)(=O)N2CCN(c3ccccc3)CC2)cc1 (stereo not given)	.	56.6	.	.	.	.	/
